FN deposit inh: fibronectin deposition inhibition; 350,000 tested, 0.086% active; AID 743247; inhibition, % at 12.6 µM; AH1F fibroblasts, Alexa488-fibronectin deposition fluorescence, overnight;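 active = mean inhibition across replicates of 30% or more, regardless of how many single replicates reach that level; inconclusive = mean under 30% yet at least half of replicates reach 30%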;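 also: positive control wells lacked labelled fibronectin entirely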
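Test system: AH1F fibroblast monolayer depositing Alexa488-labelled fibronectin into matrix. Input: 10000 cells per well. Technique: fluorescence, ex 485 nm, em 525 nm. Buffer or medium: DMEM plus 2% serum, read in PBS. Timing: 1 h cell adhesion before compound, then overnight fibronectin incubation. Compound: single dose, pinned. Read-out basis: inhibition from reduced deposited-fibronectin fluorescence.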
SKKanGAS inh: blocks kanamycin growth of S. pyogenes SKKanGAS strain; AID 1662; inhibition, % at 7.5 µM; 300,000 tested, 1.3% active; BacTiter-Glo, 6 h;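 active = mean replicate score, as percent of positive control median, at least 50; inconclusive = mean below 50 but one replicate at or above 50; inactive = mean and every replicate below 50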;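 also: strain carries kanamycin resistance gene driven by streptokinase promoter and grows in 40 µg/ml kanamycin; loss of luminescence reflects streptokinase promoter inhibition or plain growth inhibition; 0% = median of DMSO wells and 100% = positive control at its reference dose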
PfHsp90 yeast 2: growth inhibition of yeast expressing Plasmodium Hsp90; S. cerevisiae expressing PfHsp90, BacTiter-Glo ATP, 48 h; yeast lacking PDR1 and PDR3 efflux regulators; inhibition, % at 9.4 µM; 310,000 tested, 0.32% active; AID 504621;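 active = every replicate shows inhibition above about 80%, whatever the replicate mean, limit read from the data; inconclusive = mean inhibition reaches the set limit but some replicate falls short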;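 also: 0% = DMSO neutral controls and 100% = 20 µM radicicol positive controls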
PglD inh: blocks C. jejuni PglD acetyltransferase activity | purified PglD enzyme, DTNB colorimetric CoA detection | inhibition, % at 12.5 µM | 360,000 tested, 0.098% active | AID 602405; in the data active = inhibition above about 16%, passing the limit was not always enough; inconclusive = no clear call, values can overlap the other calls
Rtt109 Vps75: C. albicans Rtt109 histone acetyltransferase inhibition | Q5AAJ8 | purified Rtt109/Vps75, ThioGlo CoA-SH fluorescence, 4 h | inhibition, % at 34.9 µM | 330,000 tested, 0.16% active | AID 540336;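 active = inhibition of at least 50% in every replicate; inconclusive = best replicate reaches 50% inhibition but some replicates fall short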
Target sequence (Q5AAJ8 whole entry, looked up): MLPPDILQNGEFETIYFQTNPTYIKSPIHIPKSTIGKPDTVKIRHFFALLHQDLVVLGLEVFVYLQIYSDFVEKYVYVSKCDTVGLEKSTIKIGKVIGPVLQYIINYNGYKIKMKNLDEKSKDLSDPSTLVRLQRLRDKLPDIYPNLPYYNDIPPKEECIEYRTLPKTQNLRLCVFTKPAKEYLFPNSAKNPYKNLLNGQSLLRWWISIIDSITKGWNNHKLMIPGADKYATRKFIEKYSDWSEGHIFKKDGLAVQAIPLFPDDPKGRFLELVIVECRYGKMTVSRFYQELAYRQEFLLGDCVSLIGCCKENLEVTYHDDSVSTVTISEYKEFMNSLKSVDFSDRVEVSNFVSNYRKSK
CSC inhib: cancer stem cell inhibition; cancer stem cell-like cells viability, luminescence; inhibition, % at 7.5 µM; 300,000 tested, 1.1% active; AID 2717; in the data active = inhibition above about 75%; inconclusive = no clear call, values can overlap the other calls; tested in HMLE shEcad cells
Starred values were filed as active, the others as inactive; ? = inconclusive; nt = no result given. An excerpt weighted towards active compounds, which were near 1.7% of everything screened.

SMILES | FN deposit inh | SKKanGAS inh | PfHsp90 yeast 2 | PglD inh | Rtt109 Vps75 | CSC inhib
CCCC(O)C#Cc1cnc2c(c1)C(=O)N([C@H](C)CO)C[C@H](C)[C@H](CN(C)C(=O)Nc1c(C)noc1C)O2 (stereo partly drawn) | nt | nt | nt | 2.4 | nt | nt
O=C(NCc1ccc2c(c1)OCO2)c1nc(S(=O)(=O)Cc2ccccc2)ncc1Cl | 3.3 | -3.3 | 1.5 | 3.9 | -4.9 | nt
Cn1nnnc1Sc1ncnc2scc(-c3ccc(-c4ccccc4)cc3)c12 | 12.4 | nt | -11.7 | 4.5 | 2.0 | nt
O=C(N[C@H]1C/C=C\C[C@@H](CC(=O)N(CCO)Cc2ccccc2)C(=O)NC[C@H](c2ccccc2)OC1=O)OCC1c2ccccc2-c2ccccc21 | -7.3 | nt | -46.6 | -0.8 | 12.2 | 103.6*
COc1cc(OC)cc(C(=O)Nc2ccc(Nc3ccccc3)cc2)c1 | 3.5 | 22.1 | 3.1 | -0.7 | 0.5 | 88.5*
O=C(CSCc1cccc(Br)c1)N=Nc1c(O)[nH]c2ccccc12 | -0.3 | 2.4 | nt | nt | 9.9 | -7.6
CC(C)Oc1ccccc1/C=N/NC(=O)c1ccc(F)cc1 | 5.7 | -4.3 | 2.8 | 0.7 | 5.7 | -1.6
O=C(Oc1ccc(-c2cnc3ccccc3n2)cc1)c1ccc(Cl)c([N+](=O)[O-])c1 | nt | 74.0* | -9.2 | nt | 8.2 | -9.6
Clc1ccc2nnnc(-c3ccccc3)c2c1 | -1.5 | -1.2 | -6.0 | nt | -1.5 | 98.6*
CO[C@H]1CC[C@H]2CCOc3ccc(C#N)cc3C(=O)N(C)C[C@H](C)C(=O)N(C)C[C@@H]1O2 | -7.8 | nt | nt | 1.8 | nt | nt
CCCCNc1c(-c2ccc(SC3CCCCC3)cc2)nc2cnccn12 | -45.3 | nt | -16.0 | -4.0 | 1.4 | nt
CCc1nnc(NC(=O)c2nc(S(=O)(=O)Cc3ccc(C)cc3)ncc2Cl)s1 | -3.3 | 6.2 | 6.5 | 6.1 | ? | nt
Cc1nn2c(COc3ccc(NC(=O)c4ccccc4)cc3)nnc2c2ccccc12 | 9.8 | 94.0* | -14.3 | 2.2 | -8.2 | -0.7
CCCN1C[C@@H](C)[C@@H](OC)CN(C)C(=O)c2cc(NS(=O)(=O)CC)ccc2OC[C@@H]1C | -2.6 | nt | nt | 1.2 | nt | nt
O=C(NCc1ccccn1)C(=O)Nc1nc(C23CC4CC(CC(C4)C2)C3)cs1 | -2.3 | 75.3* | 1.9 | 2.6 | 3.8 | 25.2
COc1cc(NC(=O)c2ccc([N+](=O)[O-])o2)ccc1NC(=O)c1cccs1 | 9.8 | 22.1 | -50.4 | -1.7 | -15.1 | 50.3
COc1ccc(NC(=O)N[C@@H]2CC[C@@H](CC(=O)NC3CCCCC3)O[C@H]2CO)cc1 | -7.2 | nt | nt | 5.2 | nt | nt
COc1ccc(C2C3=C(Nc4ncnn42)c2ccccc2CC3)cc1OC (stereo not drawn) | nt | 2.5 | nt | nt | nt | 16.0
CSc1cnn(-c2ccccc2)c(=O)c1SC | 4.0 | 2.3 | 22.5 | 0.6 | 16.9 | -10.9
O=C(Nc1ccc2c(c1)OCO2)N[C@@H]1CC[C@@H](CCNC(=O)C2CCCCC2)O[C@@H]1CO | nt | nt | nt | -1.8 | nt | nt
COC(=O)[C@H]1[C@H](CO)[C@H]2Cn3c(cccc3=O)[C@H]2N1C(=O)C1CCCCC1 | nt | nt | nt | -0.3 | nt | nt
O=C(c1cccs1)N1CCC(c2nc3c(nnn3Cc3ccccc3Cl)c(=O)[nH]2)CC1 | 5.4 | 51.7* | -7.4 | -0.1 | 15.6 | -5.2
C[C@@H]1CN([C@@H](C)CO)C(=O)c2cc(-c3ccccc3)cnc2O[C@H]1CN(C)Cc1ccccc1 | 13.3 | nt | nt | 0.0 | nt | nt
Cc1cc(N2CCN(c3ccc(C(F)(F)F)cc3[N+](=O)[O-])CC2)c2ccccc2n1 | -1.2 | 14.2 | 2.3 | -1.2 | 21.4 | 97.3*
C[C@@H]1CCCCO[C@@H](CN(C)C(=O)C2CCCCC2)[C@@H](C)CN([C@@H](C)CO)C(=O)c2cc(NS(=O)(=O)c3cccs3)ccc2O1 | nt | nt | nt | -1.3 | nt | nt
SMILES | FN deposit inh | SKKanGAS inh | PfHsp90 yeast 2 | PglD inh | Rtt109 Vps75 | CSC inhib
COc1ccc(/C=C/C(=O)c2ccncc2)c2ccccc12 | 5.8 | 1.7 | 8.7 | nt | -0.9 | 176.4*
CC(C(=O)OCC(=O)c1ccc([N+](=O)[O-])cc1)N1C(=O)C2C3C=CC(C3)C2C1=O (stereo not drawn) | -0.2 | 1.6 | 17.7 | 4.9 | ? | -9.9
CCCC(=O)NC(c1cccs1)c1cc([N+](=O)[O-])c2cccnc2c1O (stereo not drawn) | 1.9 | 85.6* | 67.1 | 2.4 | 3.2 | 105.7*
CSc1n[nH]c2nc3c(c(=O)n12)C1(CCCC1)Cc1ccccc1-3 | 3.2 | 8.7 | 14.0 | -10.8 | -11.3 | 28.2
C[C@H]1CN([C@@H](C)CO)C(=O)CCCn2nncc2CO[C@@H]1CN(C)C | -0.6 | nt | nt | -1.8 | nt | nt
CN1C(=O)c2cc(NC(=O)c3cccc(F)c3)ccc2OC[C@@H]2O[C@@H](CC(=O)N3CCc4ccccc4C3)CC[C@@H]21 | 3.4 | nt | nt | 1.2 | nt | nt
Cc1ccc(N=Nc2ccc(O)c(P(=O)(c3ccccc3)c3ccccc3)c2)cc1 | 8.1 | 49.7* | -33.5 | nt | -1.1 | 14.3
Oc1ccc2ccccc2c1/C=N/Nc1nnc(-c2ncc[nH]2)c2ccccc12 | 3.0 | 97.4* | 121.5* | nt | -4.4 | 100.1*
Fc1cc(F)c(C2SCCN2C(=S)Nc2cccc(C(F)(F)F)c2)c(F)c1 (stereo not drawn) | -4.3 | 50.1* | -17.5 | -12.5 | 0.4 | 4.0
O=C(Nc1nnc(-c2ccccc2)o1)c1cc(Cl)sc1Cl | -0.3 | 89.5* | -68.7 | nt | 0.0 | -14.2
O=C(COc1ccc(Cl)cc1Cl)Nc1ccc(C(=O)Nc2ccccc2C(=O)O)cc1 | -1.3 | 61.6* | 21.6 | 3.2 | 16.8 | -7.5
Cc1cccc(NC(=O)c2ccc(C3SCC(=O)N3CCc3ccccc3)cc2)c1 (stereo not drawn) | 32.6* | 15.9 | -7.6 | -0.9 | 6.8 | -0.3
Cc1cc(C)c([C@@H]2C[C@H]3CN(C4CCCC4)C(=O)[C@]34CCCN24)c(-n2cccn2)c1 | 38.5* | -4.6 | -12.8 | 7.2 | 6.1 | -5.8
CN(C)CCNC(=O)c1sc2nc(-c3ccccc3)cc(C(F)(F)F)c2c1N | -17.0 | 2.5 | 6.3 | -2.6 | 2.2 | 77.6*
C[C@@H]1CCCCO[C@H](CN(C)Cc2ccccc2)[C@@H](C)CN([C@@H](C)CO)C(=O)c2cc(NS(=O)(=O)c3cn(C)cn3)ccc2O1 | 1.8 | nt | nt | 13.8 | nt | nt

Screening results: PubChem BioAssay, Broad Institute
